Legend:
[1] = target: T1, Serine/threonine-protein kinase Chk1 (Homo sapiens) (UniProt O14757); assay: Inhibition of CHK1 (unknown origin) at 10 uM relative to control
T1 sequence (whole entry): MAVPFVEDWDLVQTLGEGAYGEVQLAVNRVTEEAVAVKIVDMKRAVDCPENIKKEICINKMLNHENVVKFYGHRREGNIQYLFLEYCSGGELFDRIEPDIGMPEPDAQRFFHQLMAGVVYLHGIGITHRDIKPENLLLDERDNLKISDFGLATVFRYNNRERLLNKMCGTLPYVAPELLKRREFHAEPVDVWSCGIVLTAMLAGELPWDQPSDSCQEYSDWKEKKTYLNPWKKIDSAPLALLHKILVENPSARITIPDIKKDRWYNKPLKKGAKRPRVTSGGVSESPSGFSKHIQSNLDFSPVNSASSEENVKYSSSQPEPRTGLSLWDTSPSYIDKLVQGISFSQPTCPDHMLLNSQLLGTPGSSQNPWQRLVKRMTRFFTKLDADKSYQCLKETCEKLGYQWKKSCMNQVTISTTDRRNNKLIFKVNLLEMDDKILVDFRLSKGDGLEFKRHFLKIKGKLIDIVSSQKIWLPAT
Outline: (§1)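 Single-point screen of each compound against a panel of 59 protein kinases, at 1 or 10 μM. The panel data are also summarised as a rescaled geometric mean selectivity score.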

[2] = target: Mitogen-activated protein kinase 9 (Homo sapiens) (UniProt P45984); assay: Inhibition of JNK2 (unknown origin) at 10 uM relative to control; outline: as §1
Mitogen-activated protein kinase 9 (Homo sapiens), sequence (P45984 whole entry, looked up, the tested form may be a part): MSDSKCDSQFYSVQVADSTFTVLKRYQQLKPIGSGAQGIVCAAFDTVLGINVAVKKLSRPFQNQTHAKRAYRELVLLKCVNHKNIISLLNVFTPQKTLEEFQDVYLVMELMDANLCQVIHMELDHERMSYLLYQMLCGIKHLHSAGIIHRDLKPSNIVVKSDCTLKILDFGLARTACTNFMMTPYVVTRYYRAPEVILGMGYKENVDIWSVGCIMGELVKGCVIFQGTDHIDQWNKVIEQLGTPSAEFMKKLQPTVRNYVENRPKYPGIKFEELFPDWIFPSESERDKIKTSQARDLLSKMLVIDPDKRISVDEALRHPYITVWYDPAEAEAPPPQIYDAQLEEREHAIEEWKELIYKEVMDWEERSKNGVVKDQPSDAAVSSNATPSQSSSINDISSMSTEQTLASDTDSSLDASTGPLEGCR

[3] = target: Leucine-rich repeat serine/threonine-protein kinase 2 (Homo sapiens, UniProt Q5S007, G2019S); assay: Inhibition of recombinant human GST-tagged LRRK2 G2019S mutant catalytic domain (970 to 2527 residues) expressed in baculovirus expression system by radiometric assay
Leucine-rich repeat serine/threonine-protein kinase 2, sequence (Q5S007 whole entry G2019S, the tested form may be a part): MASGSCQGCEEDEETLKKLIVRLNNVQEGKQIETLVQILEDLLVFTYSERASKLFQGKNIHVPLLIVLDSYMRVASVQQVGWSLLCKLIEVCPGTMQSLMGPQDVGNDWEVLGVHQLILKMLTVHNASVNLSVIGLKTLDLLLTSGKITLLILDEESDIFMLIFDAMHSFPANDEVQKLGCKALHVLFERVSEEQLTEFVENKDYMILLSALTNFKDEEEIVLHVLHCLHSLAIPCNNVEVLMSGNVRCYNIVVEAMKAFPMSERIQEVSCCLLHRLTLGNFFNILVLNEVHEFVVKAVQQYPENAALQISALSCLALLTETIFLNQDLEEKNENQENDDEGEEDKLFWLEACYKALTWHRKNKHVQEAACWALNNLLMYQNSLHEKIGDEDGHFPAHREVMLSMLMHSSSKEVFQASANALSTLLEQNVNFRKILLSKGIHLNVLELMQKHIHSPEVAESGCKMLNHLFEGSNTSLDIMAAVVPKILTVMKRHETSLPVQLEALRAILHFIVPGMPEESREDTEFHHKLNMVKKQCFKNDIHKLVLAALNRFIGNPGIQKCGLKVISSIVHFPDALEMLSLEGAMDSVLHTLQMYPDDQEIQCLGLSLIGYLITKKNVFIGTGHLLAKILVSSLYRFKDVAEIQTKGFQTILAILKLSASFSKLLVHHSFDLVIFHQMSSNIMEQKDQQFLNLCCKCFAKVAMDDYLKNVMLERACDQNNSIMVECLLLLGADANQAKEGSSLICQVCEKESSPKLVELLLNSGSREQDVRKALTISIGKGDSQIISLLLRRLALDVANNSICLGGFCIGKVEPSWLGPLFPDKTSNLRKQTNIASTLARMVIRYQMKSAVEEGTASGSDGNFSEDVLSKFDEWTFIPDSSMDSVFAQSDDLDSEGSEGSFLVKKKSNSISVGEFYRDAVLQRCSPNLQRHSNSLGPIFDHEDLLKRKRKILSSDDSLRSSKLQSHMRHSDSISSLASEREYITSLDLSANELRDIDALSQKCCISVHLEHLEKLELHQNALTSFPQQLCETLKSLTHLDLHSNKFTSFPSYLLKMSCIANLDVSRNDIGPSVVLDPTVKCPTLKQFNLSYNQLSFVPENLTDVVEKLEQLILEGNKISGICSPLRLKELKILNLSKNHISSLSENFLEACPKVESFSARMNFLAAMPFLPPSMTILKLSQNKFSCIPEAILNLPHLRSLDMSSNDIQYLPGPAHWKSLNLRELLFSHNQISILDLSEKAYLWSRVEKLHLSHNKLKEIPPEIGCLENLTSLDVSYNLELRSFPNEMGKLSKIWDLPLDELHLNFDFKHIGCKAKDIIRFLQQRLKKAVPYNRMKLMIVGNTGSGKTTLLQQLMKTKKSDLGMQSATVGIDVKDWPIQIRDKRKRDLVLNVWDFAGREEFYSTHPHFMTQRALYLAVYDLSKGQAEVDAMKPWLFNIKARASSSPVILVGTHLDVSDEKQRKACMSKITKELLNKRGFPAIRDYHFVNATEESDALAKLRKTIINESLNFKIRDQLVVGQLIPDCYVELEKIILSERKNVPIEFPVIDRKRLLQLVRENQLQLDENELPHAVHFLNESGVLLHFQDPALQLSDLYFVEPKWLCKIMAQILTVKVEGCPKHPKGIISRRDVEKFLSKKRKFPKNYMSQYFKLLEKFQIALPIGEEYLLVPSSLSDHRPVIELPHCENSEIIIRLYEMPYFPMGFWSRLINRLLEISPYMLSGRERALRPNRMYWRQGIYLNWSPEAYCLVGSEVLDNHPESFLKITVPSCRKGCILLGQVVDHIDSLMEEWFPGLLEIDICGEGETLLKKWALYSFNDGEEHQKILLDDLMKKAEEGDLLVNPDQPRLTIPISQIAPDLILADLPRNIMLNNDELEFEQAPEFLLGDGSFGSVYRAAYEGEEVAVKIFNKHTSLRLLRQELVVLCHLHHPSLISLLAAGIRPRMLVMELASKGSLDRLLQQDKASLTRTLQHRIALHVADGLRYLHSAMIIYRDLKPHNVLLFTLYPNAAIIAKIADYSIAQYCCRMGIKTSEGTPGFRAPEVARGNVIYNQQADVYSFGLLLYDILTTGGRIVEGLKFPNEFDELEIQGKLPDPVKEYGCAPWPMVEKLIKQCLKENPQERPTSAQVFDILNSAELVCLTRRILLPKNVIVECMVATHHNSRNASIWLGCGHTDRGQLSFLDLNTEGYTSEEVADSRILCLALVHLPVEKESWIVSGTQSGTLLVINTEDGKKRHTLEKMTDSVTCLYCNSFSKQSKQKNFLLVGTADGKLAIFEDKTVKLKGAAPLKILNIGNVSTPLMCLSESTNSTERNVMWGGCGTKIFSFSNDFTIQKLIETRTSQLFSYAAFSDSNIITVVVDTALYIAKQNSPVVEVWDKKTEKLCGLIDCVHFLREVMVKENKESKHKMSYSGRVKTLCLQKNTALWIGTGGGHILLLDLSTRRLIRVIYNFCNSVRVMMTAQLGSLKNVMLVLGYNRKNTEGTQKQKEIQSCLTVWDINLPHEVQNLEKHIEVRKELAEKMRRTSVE

[4] = target: Casein kinase 2 (Homo sapiens) (UniProt P67870+P68400+P19784+Q8NEV1); assay: Inhibition of CK2 (unknown origin) at 10 uM relative to control; format: protein assay; outline: as §1
[5] = target: Calcium/calmodulin-dependent protein kinase type 1 (Homo sapiens) (UniProt Q14012); assay: Inhibition of CAMK1 (unknown origin) at 10 uM relative to control; outline: as §1
Calcium/calmodulin-dependent protein kinase type 1 (Homo sapiens), sequence (Q14012 whole entry, looked up): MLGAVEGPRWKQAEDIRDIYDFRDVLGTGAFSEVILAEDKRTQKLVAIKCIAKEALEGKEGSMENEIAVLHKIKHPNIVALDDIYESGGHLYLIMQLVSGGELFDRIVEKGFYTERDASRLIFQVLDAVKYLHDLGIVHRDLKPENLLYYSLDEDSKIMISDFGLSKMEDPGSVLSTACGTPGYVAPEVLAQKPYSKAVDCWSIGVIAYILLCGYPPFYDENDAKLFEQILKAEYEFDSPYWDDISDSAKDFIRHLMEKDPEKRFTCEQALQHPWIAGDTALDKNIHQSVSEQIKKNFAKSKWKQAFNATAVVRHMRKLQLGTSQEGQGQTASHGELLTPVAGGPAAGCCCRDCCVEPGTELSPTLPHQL

[6] = target: T2, Serine/threonine-protein kinase Nek2 (Homo sapiens) (UniProt P51955); assay: Inhibition of NEK2a (unknown origin) at 10 uM relative to control
T2 sequence (whole entry): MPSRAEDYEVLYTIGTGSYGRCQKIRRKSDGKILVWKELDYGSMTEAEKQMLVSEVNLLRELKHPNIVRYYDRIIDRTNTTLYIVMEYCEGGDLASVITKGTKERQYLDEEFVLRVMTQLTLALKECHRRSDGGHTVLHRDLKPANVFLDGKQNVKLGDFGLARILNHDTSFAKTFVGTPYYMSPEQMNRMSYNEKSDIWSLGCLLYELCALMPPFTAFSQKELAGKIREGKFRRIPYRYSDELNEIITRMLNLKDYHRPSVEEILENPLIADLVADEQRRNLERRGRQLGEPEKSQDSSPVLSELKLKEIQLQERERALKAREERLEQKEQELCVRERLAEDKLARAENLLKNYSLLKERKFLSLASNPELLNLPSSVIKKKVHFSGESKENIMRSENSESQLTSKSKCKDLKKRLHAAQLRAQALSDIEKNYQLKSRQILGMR
Outline: (§2)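 Single-concentration screen of each compound against a 59-protein-kinase panel, run at 10 µM or 1 µM. Activity relative to control is shown as a heat map across the panel.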

[7] = Stability in human liver microsomes assessed as compound turnover rate measured after 40 mins; format: ADME, Microsome; conditions: read-out: Drug metabolism
Outline: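 In vitro incubation of compound with liver microsomes: human (HLM) for 40 min, mouse (MLM) for 30 min. Reported as % turnover of parent compound.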

[8] = target: T3, Serine/threonine-protein kinase D1 (Homo sapiens) (UniProt Q15139); assay: Inhibition of PKD1 (unknown origin) at 10 uM relative to control; outline: as §2
T3 sequence (whole entry): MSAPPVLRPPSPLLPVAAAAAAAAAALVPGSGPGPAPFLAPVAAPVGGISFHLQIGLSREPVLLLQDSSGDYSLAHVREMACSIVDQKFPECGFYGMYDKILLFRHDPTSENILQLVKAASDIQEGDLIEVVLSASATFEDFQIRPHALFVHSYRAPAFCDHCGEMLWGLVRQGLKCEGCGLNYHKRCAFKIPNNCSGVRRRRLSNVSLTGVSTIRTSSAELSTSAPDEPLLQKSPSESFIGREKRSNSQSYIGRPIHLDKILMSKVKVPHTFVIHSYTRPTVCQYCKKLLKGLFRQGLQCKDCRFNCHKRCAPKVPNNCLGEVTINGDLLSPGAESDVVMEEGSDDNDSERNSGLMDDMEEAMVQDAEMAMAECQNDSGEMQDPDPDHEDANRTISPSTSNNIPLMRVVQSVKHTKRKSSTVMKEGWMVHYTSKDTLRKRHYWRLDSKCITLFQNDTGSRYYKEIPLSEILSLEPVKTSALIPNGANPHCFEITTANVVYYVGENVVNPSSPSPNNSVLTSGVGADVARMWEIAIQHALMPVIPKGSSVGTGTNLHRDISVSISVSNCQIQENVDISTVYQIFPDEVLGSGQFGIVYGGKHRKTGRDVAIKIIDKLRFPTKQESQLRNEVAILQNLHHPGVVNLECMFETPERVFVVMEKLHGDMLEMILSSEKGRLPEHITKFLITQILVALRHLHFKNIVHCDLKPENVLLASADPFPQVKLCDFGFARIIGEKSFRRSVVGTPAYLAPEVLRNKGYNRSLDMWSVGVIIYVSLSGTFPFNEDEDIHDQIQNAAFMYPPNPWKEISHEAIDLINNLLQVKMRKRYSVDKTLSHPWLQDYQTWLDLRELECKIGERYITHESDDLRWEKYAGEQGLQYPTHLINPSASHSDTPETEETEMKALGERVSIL

| SMILES | inhibition [1] [%] | inhibition [2] [%] | IC50 [3] [nM] | inhibition [4] [%] | inhibition [5] [%] | inhibition [6] [%] | metabolised at 40 min [7] [%] | inhibition [8] [%] |
| --- | --- | --- | --- | --- | --- | --- | --- | --- |
| Cc1n[nH]c2ccnc(Nc3ccc4ncsc4c3)c12 | 13 | 49 | 130 to 380 |  |  |  |  |  |
| Cc1n[nH]c2ccnc(OC3CCCCC3)c12 | 27 | 66 | 67 | 41 | 41 | 0 | 25 | 70 |
| c1cc(-c2n[nH]c3ccnc(OC4CCOCC4)c23)cc(N2CCOCC2)n1 |  |  | 12 |  |  |  | 43 |  |
| Cc1n[nH]c2ccnc(Nc3ccccc3F)c12 | 43 | 54 | 150 | 54 | 23 | 2 |  | 60 |
| Cc1n[nH]c2ccnc(NC3CCCCC3)c12 | 0 | 41 | 390 | 45 | 13 | 0 | 7 | 34 |
| CC(C)n1cc(-c2n[nH]c3ccnc(OC4CCOCC4)c23)cn1 |  |  | 11 |  |  |  | 21 |  |

Reference: ChEMBL document CHEMBL4330096, “Discovery of potent and selective 5-azaindazole inhibitors of leucine-rich repeat kinase 2 (LRRK2) - Part 1” (Bioorg Med Chem Lett, 2019)
